Activity calls are given as the source filed them. The calls are words filed in the database; no cut-off is given here.
Key:
[1] = Antiproliferative activity against human U373V cells assessed as inhibition of cell growth measured […] by MTT assay; assay type: functional
In short: (§1)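 Cells seeded at 6.5×10^2/well, left overnight, then exposed to vehicle or agent (n = 4-8; final 0.5–1000 μM; DMSO stocks of 50 or 10 mM diluted in medium). MTT read at time of addition and after 6 days at 37 °C, 5% CO₂. MTT 0.4 mg/mL for 4 h, formazan taken up in DMSO, A550. GI50 from non-linear regression; mean ± SD of >3 experiments.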

[2] = Antiproliferative activity against MGMT-expressing human U373M cells assessed as inhibition of cell growth measured after […] by MTT assay; assay type: functional; in short: as §1
[3] = system: HCT-116; test: Antiproliferative activity against MMR-deficient human HCT-116 cells assessed as inhibition of cell growth measured after […] by MTT assay; assay type: functional; in short: as §1
[4] = Cytotoxicity against human MRC5 cells assessed as inhibition of cell growth measured after 7 days by MTT assay; assay type: toxicity, cell-based; conditions: time 7 day; in short: as §1
[5] = Half life of the compound in phosphate buffered saline at pH 7.4 by 1H NMR spectroscopic analysis; assay type: physicochemical
In short: (§2)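 Half-life followed by ¹H NMR spectroscopy in phosphate buffers at pH 7.4 or 5.5.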

[6] = Half life of the compound in phosphate buffered saline at pH 5.5 by 1H NMR spectroscopic analysis; assay type: physicochemical; in short: as §2
[7] = Half life of the compound in phosphate buffered saline at pH 7.4 by LC-MS analysis; assay type: physicochemical
In short: (§3)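 Half-life in phosphate buffers at pH 5, 6.8 or 7.4 followed by LC-MS; mean of two independent experiments.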

[8] = Half life of the compound in phosphate buffered saline at pH 6.8 by LC-MS analysis; assay type: physicochemical; in short: as §3
[9] = Half life of the compound in phosphate buffered saline at pH 5 by LC-MS analysis; assay type: physicochemical; in short: as §3
[10] = Half life in human plasma; assay type: ADME, cell-free
[11] = Half life in rat plasma; assay type: ADME, cell-free
[12] = Intrinsic clearance in human liver microsomes in presence of NADPH; assay type: ADME, Microsome; conditions: read-out: CLH
[13] = Half life in human liver microsomes in presence of NADPH; assay type: ADME, Microsome
[14] = Intrinsic clearance in human liver microsomes in absence of NADPH; assay type: ADME, Microsome; conditions: read-out: CLH
[15] = Half life in human liver microsomes in absence of NADPH; assay type: ADME, Microsome
[16] = Intrinsic clearance in rat liver microsomes in presence of NADPH; assay type: ADME, Microsome; conditions: read-out: CLH
[17] = Half life in rat liver microsomes in presence of NADPH; assay type: ADME, Microsome
[18] = Intrinsic clearance in rat liver microsomes in absence of NADPH; assay type: ADME, Microsome; conditions: read-out: CLH
[19] = Half life in rat liver microsomes in absence of NADPH; assay type: ADME, Microsome
[20] = Permeability of the compound measured after 6 hrs by PAMPA assay; assay type: ADME; conditions: read-out: permeability
In short: (§4)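 PAMPA passive-diffusion assay run as contract research under the provider's protocols, with control compounds. After 6 h incubation, permeability (Pe) and percentage recovery determined.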

[21] = Permeability of the compound assessed as drug recovery measured after 6 hrs by PAMPA assay; assay type: ADME; conditions: read-out: Drug recovery; in short: as §4
[22] = Ratio of permeability across dog MDCK cells transfected with MDR1 to permeability across wild type dog MDCK cells; assay type: ADME, cell-based, Canis lupus familiaris
[23] = Stability of the compound in phosphate buffered saline at pH 7.4 by 1H NMR spectroscopy; assay type: physicochemical; conditions: buffer; in short: as §2
[24] = Stability of the compound in phosphate buffered saline at pH 5.5 by 1H NMR spectroscopy; assay type: physicochemical; conditions: buffer; in short: as §2
[25] = Selectivity ratio of GI50 for cytotoxicity against human MRC5 cells to GI50 for antiproliferative activity against MMR-deficient human HCT-116 cells; assay type: toxicity, cell-based; conditions: MRC5 cells versus MMR-deficient HCT-116 cells, read-out: RatioGI50
[26] = system: U373V; test: Inhibition of cell colony formation in human U373V cells assessed as reduction in clonogenic survival at >=10 uM incubated for 24 hrs followed by drug removal and incubation in medium for 14 days; assay type: functional, cell-based
In short: (§5)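 Clonogenic survival: exponentially growing cells seeded in triplicate at 400 cells/well, attached overnight, then exposed for 24 h to 0, 2, 20 or 50 μM agent. Medium then replaced with drug-free medium for 14 days, or until control colonies held ≥50 cells. Colonies fixed in cold methanol, stained with 0.5% methylene blue, counted, and expressed relative to control. 2–3 experiments.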

[27] = system: U373M; test: Inhibition of cell colony formation in MGMT-expressing human U373M cells assessed as reduction in clonogenic survival at >=10 uM incubated for 24 hrs followed by drug removal and incubation in medium for 14 days; assay type: functional, cell-based; in short: as §5
[28] = system: HCT-116; test: Inhibition of cell colony formation in MMR-deficient human HCT-116 cells assessed as reduction in clonogenic survival at >=10 uM incubated for 24 hrs followed by drug removal and incubation in medium for 14 days; assay type: functional, cell-based; in short: as §5
[29] = system: HCT-116; test: Induction of cell cycle arrest in MMR-deficient human HCT-116 cells assessed as accumulation of cells at pre-G1 phase at 20 uM measured after 120 hrs by propidium iodide staining based flow cytometry (Rvb ~5%); assay type: functional
[30] = Induction of cell cycle arrest in MGMT-expressing human U373M cells assessed as accumulation of cells at G2/M phase at 20 uM measured after 120 hrs by propidium iodide staining based flow cytometry; assay type: functional
[31] = Induction of cell cycle arrest in MGMT-expressing human U373M cells assessed as accumulation of cells at G1 phase at 20 uM measured after 120 hrs by propidium iodide staining based flow cytometry (reference value: 66%); assay type: functional

SMILES: C#CCn1nnc2c(-c3nc(-c4ccncc4)cs3)ncn2c1=O
- GI50 [1]: 23.5 µM
- GI50 [2]: 25.1 µM
- GI50 [3]: 29 µM

SMILES: C#CCn1nnc2c(-c3nc(C(F)(F)F)cs3)ncn2c1=O
- GI50 [1]: 28.2 µM
- GI50 [2]: 25.4 µM
- GI50 [3]: 21.5 µM

SMILES: C#CCn1nnc2c(-c3nc(C)cs3)ncn2c1=O
- GI50 [1]: 8.45 µM
- GI50 [2]: 7.44 µM
- GI50 [3]: 7.04 µM
- GI50 at 168 h [4]: 25 µM
- half-life [5]: 1.47 h
- half-life [6]: 0.12 h
- half-life [7]: 2.81 h
- half-life [8]: 3.57 h
- half-life [9]: > 8 h
- half-life [10]: 2.97 min
- half-life [11]: 3.54 min
- microsomal CLint [12]: 97.8 µL/min/mg
- half-life [13]: 0.237 h
- microsomal CLint [14]: 18.6 µL/min/mg
- half-life [15]: 1.27 h
- microsomal CLint [16]: 68.5 µL/min/mg
- half-life [17]: 0.34 h
- microsomal CLint [18]: 14.7 µL/min/mg
- half-life [19]: 1.57 h
- Papp at 6 h [20]: 3.68 ×10⁻⁶ cm/s
- recovery at 6 h [21]: 18.5%
- Ratio [22]: 1.16
- Stability [23]: Stable
- Stability [24]: Stable

SMILES: C#CCn1nnc2c(-c3nc(C4CC4)cs3)ncn2c1=O
- GI50 [1]: 27.1 µM
- GI50 [2]: 25.8 µM
- GI50 [3]: 27.7 µM

SMILES: C#CCn1nnc2c(-c3nc(CN4CCOCC4)cs3)ncn2c1=O
- GI50 [1]: 23.9 µM
- GI50 [2]: 10.2 µM
- GI50 [3]: 12.2 µM

SMILES: C#CCn1nnc2c(-c3nc(C(C)(C)C)cs3)ncn2c1=O
- GI50 [1]: 27.3 µM
- GI50 [2]: 19.2 µM
- GI50 [3]: 25.1 µM

SMILES: C#CCn1nnc2c(-c3nc(-c4ccc(F)cc4)cs3)ncn2c1=O
- GI50 [1]: 27.9 µM
- GI50 [2]: 19.7 µM
- GI50 [3]: 27.6 µM

SMILES: C#CCn1nnc2c(-c3nc(C(C)C)cs3)ncn2c1=O
- GI50 [1]: 23.6 µM
- GI50 [2]: 19 µM
- GI50 [3]: 25.4 µM

SMILES: C#CCn1nnc2c(-c3nccs3)ncn2c1=O
- GI50 [1]: 3.59 µM
- GI50 [2]: 4.09 µM
- GI50 [3]: 5.35 µM
- GI50 at 168 h [4]: 25 µM
- selectivity ratio [25]: > 5
- inhibition [26]: Active
- inhibition [27]: Active
- inhibition [28]: Active
- Activity [29]: >60%
- Activity [30]: 21%
- Activity [31]: 43%
- half-life [5]: 3 h
- half-life [6]: 1.07 h
- half-life [7]: 3.29 h
- half-life [8]: 5.46 h
- half-life [9]: > 8 h
- half-life [10]: 3.34 min
- half-life [11]: 2.66 min
- microsomal CLint [12]: 44 µL/min/mg
- half-life [13]: 0.527 h
- microsomal CLint [14]: 16.4 µL/min/mg
- half-life [15]: 1.53 h
- microsomal CLint [16]: 37.2 µL/min/mg
- half-life [17]: 0.63 h
- microsomal CLint [18]: 17.5 µL/min/mg
- half-life [19]: 1.32 h
- Papp at 6 h [20]: 3.18 ×10⁻⁶ cm/s
- recovery at 6 h [21]: 17.5%
- Ratio [22]: 1.11
- Stability [23]: Stable
- Stability [24]: Stable

SMILES: Nc1nc[nH]c1-c1nccs1
- GI50 [1]: > 100 µM
- GI50 [2]: 89.3 µM
- GI50 [3]: 97 µM
